The values that follow come from ChEMBL document CHEMBL1811864 (Bioorg Med Chem, 2011).

For orientation: inhibition means the change of the read-out against control, counted positive when it falls. As a reminder, the IC50 is the concentration that gives 50% inhibition.

Data set [1] relates to Escherichia coli DH5[alpha]. Briefly: Antagonist activity at Escherichia coli DH5alpha (pJN105L + pSC11) LasR assessed as inhibition of OdDHL-induced quorum sensing activation at 10 uM after 8 hrs by beta-galactosidase reporter gene assay relative to untreated control. Type of data set: functional. A general note: A reporter such as luciferase makes a cellular process visible.

In data set [2] the test system is Escherichia coli DH5[alpha]. In words: Agonist activity at Escherichia coli DH5alpha (pJN105L + pSC11) LasR at 10 uM after 8 hrs by beta-galactosidase reporter gene assay relative to OdDHL. Type of data set: functional.
In data set [3] the target is T1, Transcriptional activator protein LuxR (Aliivibrio fischeri) (UniProt P12746).
T1 sequence (whole entry): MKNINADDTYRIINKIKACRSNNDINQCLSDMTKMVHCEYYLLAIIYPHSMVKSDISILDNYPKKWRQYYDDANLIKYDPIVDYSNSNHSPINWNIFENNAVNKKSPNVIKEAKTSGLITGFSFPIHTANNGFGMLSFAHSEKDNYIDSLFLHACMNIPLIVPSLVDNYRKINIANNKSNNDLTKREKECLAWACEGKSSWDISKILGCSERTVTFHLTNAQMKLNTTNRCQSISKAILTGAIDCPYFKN
Briefly: Antagonist activity at Vibrio fischeri ESI 114 (delta-LuxI) LuxR assessed as inhibition of […]-induced quorum sensing activation at 10 uM after 8 hrs by […] relative to untreated control. The class given is functional.

Data set [4] addresses T1, Transcriptional activator protein LuxR (Aliivibrio fischeri). In words: Agonist activity at Vibrio fischeri ESI 114 (delta-LuxI) LuxR at 10 uM after 8 hrs by […] relative to […]. Type of data set: functional. A digest of the protocol:
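V. fischeri ESI 114 lacking LuxI synthase but keeping its native lux operon; LuxR activity read as luminescence. Compounds were screened at 10 µM alone, without native AHL. Signal was normalized to the native-ligand positive control.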

The next data set has as its system Pseudomonas aeruginosa. In words: Growth inhibition of Pseudomonas aeruginosa PAO1 MW1 (pUM15) at 10 uM after 4 to 16 hrs. Particulars: in vivo. Type of data set: organism-based. A digest of the protocol: (§1)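 Bacterial growth was monitored over the reporter gene assay time course (4–16 h) with compounds at 10 µM.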
The next data set has as its system Escherichia coli. Briefly: Growth inhibition of Escherichia coli DH5alpha (pJN105L + pSC11) at 10 uM after 4 to 16 hrs. Type of data set: organism-based, DH5[alpha]. Particulars: in vivo. A digest of the protocol:
as §1

A further data set deals with Aliivibrio fischeri. Briefly: Growth inhibition of Vibrio fischeri ESI 114 (delta-LuxI) at 10 uM after 4 to 16 hrs. Type of data set: organism-based. The note with it: in vivo. A digest of the protocol:
as §1

Data set [5] deals with Agrobacterium tumefaciens. Briefly: Growth inhibition of Agrobacterium tumefaciens WCF (pCF372) at 10 uM after 4 to 16 hrs. Type of data set: organism-based. Particulars: in vivo. A digest of the protocol:
as §1

Data set [6] deals with T2, Transcriptional activator protein LasR (Pseudomonas aeruginosa (strain ATCC 15692 / PAO1 / 1C / PRS 101 / LMG12228)) (UniProt P25084).
T2 sequence (whole entry): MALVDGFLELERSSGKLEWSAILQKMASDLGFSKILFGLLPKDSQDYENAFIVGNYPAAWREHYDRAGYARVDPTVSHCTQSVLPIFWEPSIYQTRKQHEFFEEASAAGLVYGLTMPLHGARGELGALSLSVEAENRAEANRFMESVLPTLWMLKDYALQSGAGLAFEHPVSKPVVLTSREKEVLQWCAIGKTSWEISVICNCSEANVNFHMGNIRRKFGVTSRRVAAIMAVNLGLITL
In words: Agonist activity at Pseudomonas aeruginosa PAO1 MW1 (pUM15) LasR at 10 uM after 8 hrs by YFP fluorescence reporter gene assay relative to OdDHL.

Data set [7] has as its target T3, Transcriptional activator protein TraR (Agrobacterium tumefaciens) (UniProt P33905).
T3 sequence (whole entry): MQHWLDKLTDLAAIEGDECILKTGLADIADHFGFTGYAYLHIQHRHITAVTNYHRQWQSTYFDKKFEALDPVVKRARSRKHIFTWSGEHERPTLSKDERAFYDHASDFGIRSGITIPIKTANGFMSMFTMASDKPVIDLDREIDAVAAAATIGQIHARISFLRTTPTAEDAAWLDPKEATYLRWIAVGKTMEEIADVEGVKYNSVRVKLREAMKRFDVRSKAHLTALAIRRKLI
In words: Agonist activity at Agrobacterium tumefaciens WCF (pCF372) TraR at 10 uM after 8 hrs by beta-galactosidase reporter gene assay relative to […]. The class given is functional.

Data set [8] can be described thus: Antagonist activity at Escherichia coli DH5alpha (pJN105L + pSC11) LasR assessed as inhibition of OdDHL-induced quorum sensing activation after 8 hrs by beta-galactosidase reporter gene assay. The class given is functional, Escherichia coli DH5[alpha].
The target in data set [9] is T4, Transcriptional activator protein LuxR (Aliivibrio fischeri, UniProt P12746).
T4 sequence (P12746 whole entry): T1 sequence (whole entry)
Briefly: Antagonist activity at Vibrio fischeri ESI 114 (delta-LuxI) LuxR assessed as inhibition of OHHL-induced quorum sensing activation after 8 hrs by […].

Data set [10] has as its target T3, Transcriptional activator protein TraR (Agrobacterium tumefaciens). Briefly: Antagonist activity at Agrobacterium tumefaciens WCF (pCF372) TraR assessed as inhibition of […]-induced quorum sensing activation at 10 uM after 8 hrs by beta-galactosidase reporter gene assay relative to untreated control. Type of data set: functional.

On to `COc1ccc(CC(=O)NC2CCSC2=O)cc1` (racemic), for which the inhibition in [1] was 48%; in [3], 59%. The Activity was 0% in [2]; 0% in data set [4]; “Non-toxic” in the data set on Pseudomonas aeruginosa; “Non-toxic” in the data set on Escherichia coli; “Non-toxic” in the data set on Aliivibrio fischeri; “Non-toxic” in [5]. In data set [6], the Activity worked out at 4%.

For `CCCC(=O)N[C@H]1CCSC1=O`, the figures for the inhibition in data set [1] and in [3] were 17% and 42%, respectively. The Activity was 4% in data set [2]; 0% in data set [4]; 0% in data set [7]; “Non-toxic” with Pseudomonas aeruginosa; “Non-toxic” with Escherichia coli; “Non-toxic” in the data set with Aliivibrio fischeri. Besides, the results for the Activity entry in [5] and in [6] were “Non-toxic” and 22%, respectively.

For `CCCCCC(=O)N[C@H]1CCSC1=O`, the inhibition in data set [1] is 59%; in [3] it was 93%. The Activity is 1% in data set [2]; 0% in data set [4]; 0% in data set [7]; “Non-toxic” with Pseudomonas aeruginosa; “Non-toxic” in the data set on Escherichia coli; “Non-toxic” in the data set on Aliivibrio fischeri. The Activity result in [5] is “Non-toxic”; in data set [6], 20%. The figures for the IC50 in data set [8] and in data set [9] were 1100 nM and 840 nM, respectively.

For the compound `COc1ccc(CC(=O)N[C@H]2CCSC2=O)cc1`, the inhibition in data set [1] is 51%; in data set [3] it was 70%. Further, the Activity is 1% in data set [2]; 1% in data set [4]; 0% in data set [7]; “Non-toxic” with Pseudomonas aeruginosa; “Non-toxic” in the data set with Escherichia coli; “Non-toxic” in the data set on Aliivibrio fischeri. The figures for the Activity result in data set [5] and in data set [6] were “Non-toxic” and 7%, respectively. Further, the IC50 in data set [8] turned out to be 7200 nM.

As for `O=C(Cc1cccc([N+](=O)[O-])c1)NC1CCSC1=O` (racemic), the inhibition is -3% in data set [1], 30% in data set [3] and 30% in [10]. Besides, the Activity was 81% in data set [2]; 26% in data set [4]; 0% in data set [7]; “Non-toxic” in the data set with Pseudomonas aeruginosa; “Non-toxic” in the data set on Escherichia coli; “Non-toxic” in the data set on Aliivibrio fischeri. For the same compound, the values for the Activity result in [5] and in data set [6] were “Non-toxic” and 3%, respectively.

Consider `O=C(Cc1ccccc1)NC1CCSC1=O` (racemic), for which the inhibition in [1] is 61%; in data set [3] it was 30%; in data set [10], 13%. Further, the Activity in data set [2] was 3%; in [4], 0%; in [7] it was 0%; with Pseudomonas aeruginosa, “Non-toxic”; with Escherichia coli it was “Non-toxic”; in the data set with Aliivibrio fischeri it was “Non-toxic”. Besides, the Activity result in data set [5] was “Non-toxic”; in [6] it was 17%.

In the case of `O=C(Cc1ccc(Br)cc1)N[C@H]1CCSC1=O`, the inhibition in data set [1] is 80%; in [3], 97%. The Activity in data set [2] was 2%; in [4] it was 0%; in data set [7] it was 0%; with Pseudomonas aeruginosa, “Non-toxic”; in the data set with Escherichia coli it was “Non-toxic”; in the data set on Aliivibrio fischeri, “Non-toxic”. The Activity result was “Non-toxic” in data set [5] and 8% in data set [6]. Further, the figures for the IC50 in data set [8] and in [9] were 400 nM and 770 nM, respectively.

In the case of `CCCCCCCCCC(=O)CC(=O)NC1CCSC1=O` (racemic), the Activity in [2] is 102%; in data set [4] it was 0%; in data set [7], 1%; in the data set with Pseudomonas aeruginosa, “Non-toxic”; with Escherichia coli it was “Non-toxic”; with Aliivibrio fischeri it was “Non-toxic”. In addition, the values for the Activity result in data set [5] and in data set [6] were “Non-toxic” and 127%, respectively. The results for the inhibition in [3] and in data set [10] were 91% and 51%, respectively.

In the case of `O=C(Cc1ccc(-c2ccccc2)cc1)N[C@H]1CCSC1=O`, the inhibition amounted to 56% in data set [1], 98% in [3] and 9% in data set [10]. For the same compound, the Activity in data set [2] is 9%; in [4], 0%; in [7], 0%; in the data set with Pseudomonas aeruginosa, “Non-toxic”; in the data set with Escherichia coli, “Non-toxic”; in the data set with Aliivibrio fischeri, “Non-toxic”. The Activity entry was “Non-toxic” in data set [5] and 3% in data set [6]. Besides, the figures for the IC50 in data set [8] and in data set [9] were 2900 nM and 350 nM, respectively.

With `O=C(Cc1ccc(-c2ccccc2)cc1)NC1CCSC1=O` (racemic), the inhibition in data set [1] amounted to 45%; in data set [3], 85%; in data set [10] it was 26%. For the same compound, the Activity in [4] is 0%; in data set [7] it was 11%; with Pseudomonas aeruginosa, “Non-toxic”; in the data set with Escherichia coli, “Non-toxic”; in the data set with Aliivibrio fischeri, “Non-toxic”; in data set [5], “Non-toxic”. In addition, in data set [6], the Activity was determined as 1%.

With `O=C(CCc1cc2ccccc2[nH]1)NC1CCSC1=O` (racemic), the inhibition in [1] came to 54%; in [3], 75%. Further, the Activity was 72% in [2]; 0% in data set [4]; 6% in [7]; “Non-toxic” with Pseudomonas aeruginosa; “Non-toxic” in the data set with Escherichia coli; “Non-toxic” with Aliivibrio fischeri. The Activity result is “Non-toxic” in [5] and 3% in data set [6].

Regarding `O=C(Cc1ccccc1)N[C@H]1CCSC1=O`, the inhibition came to 65% in data set [1] and 34% in [3]. Also, the Activity in data set [2] is 2%; in data set [4] it was 0%; in [7], 3%; in the data set with Pseudomonas aeruginosa it was “Non-toxic”; in the data set on Escherichia coli, “Non-toxic”; in the data set on Aliivibrio fischeri, “Non-toxic”. For the same compound, the results for the Activity entry in [5] and in data set [6] were “Non-toxic” and 2%, respectively. For the same compound, the IC50 in data set [8] came to 2500 nM.

Consider `O=C(Cc1ccc(Br)cc1)NC1CCSC1=O` (racemic), for which the inhibition in data set [1] is 68%; in data set [3], 91%; in [10], 25%. In addition, the Activity in data set [2] is 8%; in data set [4] it was 0%; in [7], 1%; with Pseudomonas aeruginosa it was “Non-toxic”; with Escherichia coli, “Non-toxic”; in the data set on Aliivibrio fischeri it was “Non-toxic”. In addition, the Activity result was “Non-toxic” in data set [5] and 5% in data set [6].
